Source: ChEMBL document CHEMBL4130456 (ACS Med Chem Lett, 2017)
Values after ≈ are worked out from the molar mass of the structure shown.

Columns and labels:
[1] = molecular target: T1, Phosphatidylinositol 4,5-bisphosphate 3-kinase catalytic subunit delta isoform (Homo sapiens, UniProt O00329); assay: Inhibition of PI3Kdelta (unknown origin) using phosphatidyl inositol as substrate measured after 60 mins by Alexa Fluor647-labelled ADP tracer based TR-FRET assay
T1 sequence (O00329 whole entry): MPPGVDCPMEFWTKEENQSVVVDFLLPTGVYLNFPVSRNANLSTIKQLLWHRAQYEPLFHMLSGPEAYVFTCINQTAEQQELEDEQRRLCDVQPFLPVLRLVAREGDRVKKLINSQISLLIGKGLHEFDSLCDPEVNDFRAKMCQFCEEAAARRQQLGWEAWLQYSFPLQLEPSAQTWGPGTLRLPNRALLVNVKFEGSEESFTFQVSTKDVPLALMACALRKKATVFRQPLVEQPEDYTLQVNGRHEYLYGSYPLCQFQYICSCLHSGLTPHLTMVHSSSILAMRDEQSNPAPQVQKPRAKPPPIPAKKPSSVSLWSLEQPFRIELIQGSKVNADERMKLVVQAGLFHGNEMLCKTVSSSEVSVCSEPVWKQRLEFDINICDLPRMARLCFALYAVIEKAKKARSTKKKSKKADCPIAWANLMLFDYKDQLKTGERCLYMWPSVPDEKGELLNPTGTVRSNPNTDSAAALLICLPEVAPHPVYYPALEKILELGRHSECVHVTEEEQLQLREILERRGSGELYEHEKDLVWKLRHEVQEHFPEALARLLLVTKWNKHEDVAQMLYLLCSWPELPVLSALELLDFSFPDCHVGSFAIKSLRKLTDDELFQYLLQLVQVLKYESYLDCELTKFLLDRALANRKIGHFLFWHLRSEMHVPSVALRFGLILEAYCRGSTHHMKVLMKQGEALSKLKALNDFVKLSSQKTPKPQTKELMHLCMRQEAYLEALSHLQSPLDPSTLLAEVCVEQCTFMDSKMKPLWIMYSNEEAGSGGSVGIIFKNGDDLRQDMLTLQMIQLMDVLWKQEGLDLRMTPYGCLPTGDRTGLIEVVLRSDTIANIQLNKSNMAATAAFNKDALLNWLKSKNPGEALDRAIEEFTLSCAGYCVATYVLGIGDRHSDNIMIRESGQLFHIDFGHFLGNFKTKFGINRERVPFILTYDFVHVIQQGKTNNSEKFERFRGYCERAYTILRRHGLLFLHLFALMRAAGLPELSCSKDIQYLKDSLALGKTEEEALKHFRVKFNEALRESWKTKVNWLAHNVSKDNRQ

[2] = molecular target: T1, Phosphatidylinositol 4,5-bisphosphate 3-kinase catalytic subunit delta isoform; assay: Inhibition of recombinant human myristoylated PI3Kdelta catalytic domain expressed in Rat1 cells assessed as reduction in Akt phosphorylation at […] residue after 1 hr by alpha screen Surefire assay; format: cell-based
[3] = Intrinsic clearance in rat liver microsomes assessed per mg protein; format: ADME, microsome; settings: read-out: CLH
[4] = Equilibrium solubility of the compound at pH 6.8 by LC-MS/MS analysis; format: physicochemical; settings: buffer
Outline: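 High-throughput equilibrium solubility at pH 6.8, reported in mM.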

[5] = molecular target: T2, Phosphatidylinositol 4,5-bisphosphate 3-kinase catalytic subunit beta isoform (Homo sapiens, UniProt P42338); assay: Inhibition of recombinant PI3Kbeta (unknown origin) using phosphatidyl inositol/n-Octyl-glucoside as substrate measured after 60 mins by KinaseGlo assay
[6] = molecular target: T3, Phosphatidylinositol 4,5-bisphosphate 3-kinase catalytic subunit alpha isoform (Homo sapiens, UniProt P42336); assay: Inhibition of recombinant human myristoylated PI3Kalpha catalytic domain expressed in Rat1 cells assessed as reduction in Akt phosphorylation at […] residue after 1 hr by alpha screen Surefire assay; format: cell-based
[7] = molecular target: T3, Phosphatidylinositol 4,5-bisphosphate 3-kinase catalytic subunit alpha isoform; assay: Inhibition of recombinant PI3Kalpha (unknown origin) using phosphatidyl inositol/n-Octyl-glucoside as substrate measured after 30 mins by KinaseGlo assay
[8] = molecular target: T2, Phosphatidylinositol 4,5-bisphosphate 3-kinase catalytic subunit beta isoform; assay: Inhibition of recombinant human myristoylated PI3Kbeta catalytic domain expressed in Rat1 cells assessed as reduction in Akt phosphorylation at […] residue after 1 hr by alpha screen Surefire assay; format: cell-based
[9] = Lipophilicity, log P of the compound by artificial membrane based assay; format: physicochemical
[10] = molecular target: Phosphatidylinositol 4,5-bisphosphate 3-kinase catalytic subunit gamma isoform (Homo sapiens, UniProt P48736); assay: Inhibition of PI3Kgamma (unknown origin) using phosphatidyl inositol as substrate measured after 30 mins by Alexa Fluor647-labelled ADP tracer based TR-FRET assay
[11] = Inhibition of PI3Kdelta in 50% rat blood assessed as reduction in anti-IgM stimulated CD86 expression pretreated for 1 hr followed by anti-IgM stimulation after 24 hrs by flow cytometric analysis
Outline: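 Rat 50% whole blood; B cells stimulated with anti-IgM/IL-4; readouts pAKT or CD86.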

[12] = molecular target: T4, Phosphatidylinositol 4,5-bisphosphate 3-kinase catalytic subunit delta isoform (Mus musculus, UniProt O35904); assay: Inhibition of PI3Kdelta in Balb/c mouse splenocytes assessed as reduction in anti-IgM stimulated CD86 expression pretreated for 1 hr followed by anti-IgM stimulation after 24 hrs by flow cytometric analysis; format: cell-based
T4 sequence (O35904 whole entry): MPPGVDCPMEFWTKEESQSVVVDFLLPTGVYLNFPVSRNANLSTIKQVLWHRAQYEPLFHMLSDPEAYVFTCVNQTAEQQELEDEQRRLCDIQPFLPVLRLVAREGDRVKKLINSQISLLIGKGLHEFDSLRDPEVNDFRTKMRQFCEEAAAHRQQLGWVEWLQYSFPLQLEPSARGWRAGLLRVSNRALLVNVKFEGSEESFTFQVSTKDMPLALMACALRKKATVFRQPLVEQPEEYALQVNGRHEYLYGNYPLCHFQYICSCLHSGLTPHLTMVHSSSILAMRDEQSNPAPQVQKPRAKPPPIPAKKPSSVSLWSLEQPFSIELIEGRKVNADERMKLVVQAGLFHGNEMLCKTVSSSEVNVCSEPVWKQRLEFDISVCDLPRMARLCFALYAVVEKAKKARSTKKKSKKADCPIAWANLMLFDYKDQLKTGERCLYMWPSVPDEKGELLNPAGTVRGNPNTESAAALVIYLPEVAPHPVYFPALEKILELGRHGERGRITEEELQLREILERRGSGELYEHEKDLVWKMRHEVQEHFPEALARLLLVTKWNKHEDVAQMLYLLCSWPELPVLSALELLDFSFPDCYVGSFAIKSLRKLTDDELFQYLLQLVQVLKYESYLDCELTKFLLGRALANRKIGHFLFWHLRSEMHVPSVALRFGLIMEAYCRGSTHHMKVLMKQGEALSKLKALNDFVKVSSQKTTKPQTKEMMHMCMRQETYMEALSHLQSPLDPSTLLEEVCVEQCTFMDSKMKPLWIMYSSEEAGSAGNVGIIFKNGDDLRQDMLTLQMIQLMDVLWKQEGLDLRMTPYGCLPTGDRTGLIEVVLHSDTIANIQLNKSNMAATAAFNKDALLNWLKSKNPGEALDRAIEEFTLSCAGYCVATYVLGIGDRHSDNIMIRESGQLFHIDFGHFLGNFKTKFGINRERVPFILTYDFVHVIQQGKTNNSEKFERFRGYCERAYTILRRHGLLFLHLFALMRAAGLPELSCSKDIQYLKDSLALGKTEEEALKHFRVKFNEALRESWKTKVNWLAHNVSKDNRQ

T3 sequence (P42336 whole entry, the tested form may be a part, canonical isoform): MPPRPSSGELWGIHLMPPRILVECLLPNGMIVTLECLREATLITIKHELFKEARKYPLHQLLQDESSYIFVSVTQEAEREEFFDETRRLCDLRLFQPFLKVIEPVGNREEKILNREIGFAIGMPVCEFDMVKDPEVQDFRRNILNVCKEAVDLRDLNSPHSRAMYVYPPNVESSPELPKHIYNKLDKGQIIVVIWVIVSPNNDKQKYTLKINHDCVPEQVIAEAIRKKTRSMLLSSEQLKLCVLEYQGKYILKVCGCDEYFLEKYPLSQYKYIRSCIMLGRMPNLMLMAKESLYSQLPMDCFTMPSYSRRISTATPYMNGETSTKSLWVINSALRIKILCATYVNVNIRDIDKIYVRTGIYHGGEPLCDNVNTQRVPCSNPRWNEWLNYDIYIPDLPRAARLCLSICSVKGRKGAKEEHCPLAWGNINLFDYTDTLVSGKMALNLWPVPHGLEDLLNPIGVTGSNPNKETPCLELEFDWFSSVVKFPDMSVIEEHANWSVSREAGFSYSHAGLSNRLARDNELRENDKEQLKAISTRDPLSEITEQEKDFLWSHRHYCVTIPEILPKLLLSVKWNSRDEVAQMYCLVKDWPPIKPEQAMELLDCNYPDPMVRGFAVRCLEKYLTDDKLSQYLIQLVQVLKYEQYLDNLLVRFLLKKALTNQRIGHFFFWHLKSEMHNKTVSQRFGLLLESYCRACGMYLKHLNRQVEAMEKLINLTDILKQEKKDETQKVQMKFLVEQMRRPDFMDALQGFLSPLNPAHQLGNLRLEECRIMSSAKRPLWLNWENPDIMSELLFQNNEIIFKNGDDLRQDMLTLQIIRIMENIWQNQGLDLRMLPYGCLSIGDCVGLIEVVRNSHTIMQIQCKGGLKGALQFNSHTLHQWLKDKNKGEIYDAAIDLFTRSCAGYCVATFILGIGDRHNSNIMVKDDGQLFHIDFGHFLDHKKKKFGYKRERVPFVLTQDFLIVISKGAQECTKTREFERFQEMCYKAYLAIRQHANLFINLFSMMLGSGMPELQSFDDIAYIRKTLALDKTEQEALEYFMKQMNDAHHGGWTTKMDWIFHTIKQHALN
T2 sequence (P42338 whole entry, the tested form may be a part, canonical isoform): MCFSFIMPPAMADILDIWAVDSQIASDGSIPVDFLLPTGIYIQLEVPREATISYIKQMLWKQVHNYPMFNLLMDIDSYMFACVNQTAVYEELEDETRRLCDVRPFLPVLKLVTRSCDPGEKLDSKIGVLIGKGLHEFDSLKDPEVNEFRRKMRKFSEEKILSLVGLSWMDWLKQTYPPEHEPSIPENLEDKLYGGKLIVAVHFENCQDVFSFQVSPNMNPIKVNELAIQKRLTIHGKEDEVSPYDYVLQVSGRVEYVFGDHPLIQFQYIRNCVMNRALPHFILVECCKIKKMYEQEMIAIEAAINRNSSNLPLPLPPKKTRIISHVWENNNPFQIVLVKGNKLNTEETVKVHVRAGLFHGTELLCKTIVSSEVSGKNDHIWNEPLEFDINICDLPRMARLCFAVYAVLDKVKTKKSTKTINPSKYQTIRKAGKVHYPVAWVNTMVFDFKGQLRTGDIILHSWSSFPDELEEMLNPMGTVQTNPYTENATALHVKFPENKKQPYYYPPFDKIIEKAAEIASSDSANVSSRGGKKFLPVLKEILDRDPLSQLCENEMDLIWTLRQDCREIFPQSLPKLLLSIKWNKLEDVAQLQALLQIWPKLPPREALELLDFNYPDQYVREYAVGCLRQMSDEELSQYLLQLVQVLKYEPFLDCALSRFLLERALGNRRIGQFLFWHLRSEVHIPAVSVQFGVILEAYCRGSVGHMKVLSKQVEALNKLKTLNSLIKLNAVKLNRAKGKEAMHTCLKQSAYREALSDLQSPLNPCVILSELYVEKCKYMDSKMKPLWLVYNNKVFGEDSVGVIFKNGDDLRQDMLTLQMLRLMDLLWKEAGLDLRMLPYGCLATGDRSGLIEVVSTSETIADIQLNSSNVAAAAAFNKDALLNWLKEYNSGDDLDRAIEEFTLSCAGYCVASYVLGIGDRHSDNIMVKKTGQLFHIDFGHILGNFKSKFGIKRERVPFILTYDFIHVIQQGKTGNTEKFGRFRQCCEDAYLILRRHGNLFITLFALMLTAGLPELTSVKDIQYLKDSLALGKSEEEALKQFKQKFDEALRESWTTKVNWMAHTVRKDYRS
Sequence of Phosphatidylinositol 4,5-bisphosphate 3-kinase catalytic subunit gamma isoform (P48736 whole entry, canonical isoform): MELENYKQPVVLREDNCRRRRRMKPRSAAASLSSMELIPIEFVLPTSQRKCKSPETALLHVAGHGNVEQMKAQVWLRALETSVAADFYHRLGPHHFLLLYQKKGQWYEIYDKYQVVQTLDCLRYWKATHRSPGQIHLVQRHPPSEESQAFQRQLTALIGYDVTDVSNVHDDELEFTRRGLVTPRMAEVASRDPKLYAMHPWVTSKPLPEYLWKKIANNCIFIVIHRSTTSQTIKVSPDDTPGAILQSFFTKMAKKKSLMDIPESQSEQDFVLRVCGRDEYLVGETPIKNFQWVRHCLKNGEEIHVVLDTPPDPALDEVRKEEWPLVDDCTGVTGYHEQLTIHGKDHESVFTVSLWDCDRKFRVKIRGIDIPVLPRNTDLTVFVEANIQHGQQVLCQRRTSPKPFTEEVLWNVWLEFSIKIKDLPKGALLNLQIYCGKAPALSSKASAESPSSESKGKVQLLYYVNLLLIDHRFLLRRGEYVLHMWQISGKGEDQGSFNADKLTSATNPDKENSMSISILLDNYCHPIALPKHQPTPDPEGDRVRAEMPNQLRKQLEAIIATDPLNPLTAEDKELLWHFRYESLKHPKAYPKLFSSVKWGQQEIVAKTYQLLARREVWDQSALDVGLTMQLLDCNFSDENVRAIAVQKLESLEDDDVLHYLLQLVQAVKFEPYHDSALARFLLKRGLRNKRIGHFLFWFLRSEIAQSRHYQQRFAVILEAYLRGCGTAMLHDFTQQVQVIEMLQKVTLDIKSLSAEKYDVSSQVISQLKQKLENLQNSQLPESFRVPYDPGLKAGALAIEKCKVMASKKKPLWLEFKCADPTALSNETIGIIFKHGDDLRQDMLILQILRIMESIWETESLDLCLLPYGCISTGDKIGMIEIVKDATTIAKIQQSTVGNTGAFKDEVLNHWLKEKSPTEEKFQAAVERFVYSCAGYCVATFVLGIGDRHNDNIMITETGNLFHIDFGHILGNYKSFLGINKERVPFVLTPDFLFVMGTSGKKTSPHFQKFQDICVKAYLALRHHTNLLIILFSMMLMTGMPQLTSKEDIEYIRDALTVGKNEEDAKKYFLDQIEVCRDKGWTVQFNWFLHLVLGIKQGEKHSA

Structure (SMILES) | IC50 [1] [µM] | IC50 [2] [µM] | microsomal CLint [3] [µL/min/mg] | solubility thermodynamic [4] [µM] | IC50 [5] [µM] | IC50 [6] [µM] | IC50 [7] [µM] | IC50 [8] [µM] | logP [9] | IC50 [10] [µM] | IC50 [11] [µM] | IC50 [12] [µM]
CCC(=O)N1CC[C@H](Oc2ncnc3c2CN(c2ccc(OC)nc2)CC3)C1 | 0.132 | 5.39 | 35 | > 1000 | 8.94 | > 10 | 6.66 | > 10 | 2.2 | > 9.1 |  | 
CCC(=O)N1CC[C@H](Oc2ncnc3c2CN(c2cnc(OC)c(C(F)(F)F)c2)CC3)C1 | 0.027 | 0.131 | 160 | 80 (≈ 36.1 µg/mL) | 1.71 | 2.6 |  | 3.11 | 3.1 | > 9.1 |  | 
COc1ncc(N2CCc3ncnc(N[C@H]4CCN(C(=O)C5CCOCC5)C4)c3C2)cc1C | 0.03 | 0.358 | 22 | > 1000 | 2.02 |  |  | 9.87 | 2.6 | 3.29 | 0.074 | 0.091
COc1ncc(N2CCc3ncnc(O[C@H]4CCN(C(=O)C5CCOCC5)C4)c3C2)cc1C | 0.076 | 0.143 | 60 | > 1000 | 4.15 |  |  | 6.79 | 1.7 | 6.6 | 0.092 | 0.098
CCC(=O)N1CC[C@H](Nc2ncnc3c2CN(c2cnc(OC)c(C)c2)CC3)C1 |  |  |  | > 1000 | 0.951 | 7.41 |  | 7.91 | 2.8 |  | 0.073 | 0.087
COc1ncc(N2CCc3ncnc(O[C@H]4CCN(C(=O)C5CCOCC5)C4)c3C2)cc1C(F)(F)F | 0.028 | 0.037 | 149 | 270 (≈ 137 µg/mL) | 1.33 | 3.55 |  | 3.58 | 2.2 | > 9.1 | 0.058 | 0.084
COc1ncc(N2CCc3ncnc(N[C@H]4CCN(C(=O)C5CCOCC5)C4)c3C2)cc1C(F)(F)F | 0.004 |  | 41 | 240 (≈ 122 µg/mL) | 0.3 | 2.15 | 0.044 | 3.99 | 2.9 | 1.06 | 0.016 | 0.015
COc1ccc(N2CCc3ncnc(-c4cccc(C(=O)N5CCN(C(C)=O)CC5)c4)c3C2)cn1 | 0.065 | 2.63 | 91 | > 1000 | > 9.1 | > 10 | 6.94 | > 10 | 0.7 | > 9.1 |  | 
COc1ccc(N2CCc3ncnc(-c4cccc(OC5CCN(C(C)=O)CC5)c4)c3C2)cn1 | 0.083 | 0.374 | 197 | > 1000 | 8.94 | 9.03 | 2.02 | > 10 | 2.2 | > 9.1 |  | 
